Measurements: ChEMBL document CHEMBL4732243, “Design, synthesis, and structure activity relationship analysis of new betulinic acid derivatives as potent HIV inhibitors” (Eur J Med Chem, 2021)

How the values were obtained:
[1] = test system: Human immunodeficiency virus 1; experiment: Antiviral activity against HIV-1 NL4-3 infected in human MT4 cells assessed as reduction in p24 gag protein incubated for 4 days by ELISA; type: functional, organism-based; conditions: Human immunodeficiency virus 1, NL4-3, MT4, 96 h
How it was run: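 MT-4 cells infected with HIV-1 NL4-3 at MOI 0.01, serial compound concentrations, in 96-well format. Supernatant p24 antigen measured by capture ELISA on day 4 post-infection. IC50 is the concentration that inhibits NL4-3 replication by 50%. Bevirimat run in parallel as the reference.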

[2] = test system: MT4; experiment: Cytotoxicity against human MT4 cells assessed as reduction in cell viability incubated for 2 days by CytoTox-Glo cytotoxicity assay; type: cell-based; conditions: mt4, 48 h, time 2 day
How it was run: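 Mock-infected MT-4 cells cultured 2 days with a range of compound concentrations. Viability measured by CytoTox-Glo, following the kit protocol, as percent viable cells. CC50 is the concentration giving a 50% reduction in cell viability.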

[3] = test system: Human immunodeficiency virus 1; experiment: Potency index, ratio of IC50 for bevirimat to IC50 for test compound for antiviral activity against HIV-1 NL4-3 infected in human MT4 cells assessed as reduction in p24 gag protein incubated for 4 days by ELISA; type: functional; conditions: time 4 day
How it was run: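 MT-4 cells infected with HIV-1 NL4-3 at MOI 0.01 and cultured with the test compounds. Bevirimat was run in parallel as the reference control. Supernatant p24 was measured on day 4 post-infection by antigen-capture ELISA. IC50 is the concentration that inhibits NL4-3 replication by 50%. The index is the bevirimat IC50 divided by the test-compound IC50.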

SMILES	IC50 ([1]; read-out: IC50)	IC50 ([1]; read-out: pIC50 (converted))	CC50 [2]	Ratio IC50 [3]
C=C(C)[C@@H]1CC[C@]2(C(=O)N3CCN(C(=O)/C=C/c4ccc([N+](=O)[O-])cc4)CC3)CC[C@]3(C)[C@H](CC[C@@H]4[C@@]5(C)CC[C@H](OC(=O)CC(C)(C)C(=O)O)C(C)(C)[C@@H]5CC[C@]43C)[C@@H]12	0.11 µM	0.11 µM	> 2 µM	
C=C(C)[C@@H]1CC[C@]2(C(=O)N3CCN(C(=O)CCC(=O)Nc4nccs4)CC3)CC[C@]3(C)[C@H](CC[C@@H]4[C@@]5(C)CC[C@H](OC(=O)CC(C)(C)C(=O)O)C(C)(C)[C@@H]5CC[C@]43C)[C@@H]12	0.04 µM	0.0398 µM	> 2 µM	
C=C(C)[C@@H]1CC[C@]2(C(=O)OCCCNc3nccs3)CC[C@]3(C)[C@H](CC[C@@H]4[C@@]5(C)CC[C@H](OC(=O)CC(C)(C)C(=O)O)C(C)(C)[C@@H]5CC[C@]43C)[C@@H]12	0.039 µM	0.0389 µM	> 2 µM	
C=C(C)[C@@H]1CC[C@]2(C(=O)N3CCN(C(=O)/C=C/c4ccccc4OC)CC3)CC[C@]3(C)[C@H](CC[C@@H]4[C@@]5(C)CC[C@H](OC(=O)CC(C)(C)C(=O)O)C(C)(C)[C@@H]5CC[C@]43C)[C@@H]12	0.17 µM	0.17 µM	> 2 µM	
C=C(C)[C@@H]1CC[C@]2(C(=O)N3CCN(C(=O)/C=C/c4ccc5[nH]ccc5c4)CC3)CC[C@]3(C)[C@H](CC[C@@H]4[C@@]5(C)CC[C@H](OC(=O)CC(C)(C)C(=O)O)C(C)(C)[C@@H]5CC[C@]43C)[C@@H]12	0.05 µM	0.0501 µM	> 2 µM	
C=C(C)[C@@H]1CC[C@]2(C(=O)N3CCN(C(=O)/C=C/c4ccc5c(c4)OC(F)(F)O5)CC3)CC[C@]3(C)[C@H](CC[C@@H]4[C@@]5(C)CC[C@H](OC(=O)CC(C)(C)C(=O)O)C(C)(C)[C@@H]5CC[C@]43C)[C@@H]12	0.59 µM	0.589 µM	> 2 µM	
C=C(C)[C@@H]1CC[C@]2(C(=O)N3CCN(C(=O)/C=C/c4ccc(OC)cc4)CC3)CC[C@]3(C)[C@H](CC[C@@H]4[C@@]5(C)CC[C@H](OC(=O)CC(C)(C)C(=O)O)C(C)(C)[C@@H]5CC[C@]43C)[C@@H]12	0.076 µM	0.0759 µM	> 2 µM	
C=C(C)[C@@H]1CC[C@]2(C(=O)N3CCN(C(=O)/C=C/c4ccc(OCOC)c(OCc5cccc(Cl)c5)c4)CC3)CC[C@]3(C)[C@H](CC[C@@H]4[C@@]5(C)CC[C@H](OC(=O)CC(C)(C)C(=O)O)C(C)(C)[C@@H]5CC[C@]43C)[C@@H]12	0.46 µM		> 2 µM	
C=C(C)[C@@H]1CC[C@]2(C(=O)N3CCN(C(=O)/C=C/c4cccc(O)c4)CC3)CC[C@]3(C)[C@H](CC[C@@H]4[C@@]5(C)CC[C@H](OC(=O)CC(C)(C)C(=O)O)C(C)(C)[C@@H]5CC[C@]43C)[C@@H]12	0.053 µM	0.0525 µM	> 2 µM	
C=C(C)[C@@H]1CC[C@]2(C(=O)N3CCN(C(=O)c4cc5cc(OC)ccc5[nH]4)CC3)CC[C@]3(C)[C@H](CC[C@@H]4[C@@]5(C)CC[C@H](OC(=O)CC(C)(C)C(=O)O)C(C)(C)[C@@H]5CC[C@]43C)[C@@H]12	0.053 µM	0.0525 µM	> 2 µM	
C=C(C)[C@@H]1CC[C@]2(C(=O)N3CCN(C(=O)/C=C/c4cccc(C(F)(F)F)c4)CC3)CC[C@]3(C)[C@H](CC[C@@H]4[C@@]5(C)CC[C@H](OC(=O)CC(C)(C)C(=O)O)C(C)(C)[C@@H]5CC[C@]43C)[C@@H]12	0.56 µM	0.562 µM	> 2 µM	
C=C(C)[C@@H]1CC[C@]2(C(=O)N3CCN(C(=O)/C=C/c4ccc(O)c(O)c4)CC3)CC[C@]3(C)[C@H](CC[C@@H]4[C@@]5(C)CC[C@H](OC(=O)CC(C)(C)C(=O)O)C(C)(C)[C@@H]5CC[C@]43C)[C@@H]12			> 2 µM	2
C=C(C)[C@@H]1CC[C@]2(C(=O)OCCCN3CCN(c4cc(NCc5ccccc5)ncn4)CC3)CC[C@]3(C)[C@H](CC[C@@H]4[C@@]5(C)CC[C@H](OC(=O)CC(C)(C)C(=O)O)C(C)(C)[C@@H]5CC[C@]43C)[C@@H]12	0.43 µM		> 2 µM	
C=C(C)[C@@H]1CC[C@]2(C(=O)N3CCN(C(=O)/C=C/c4c[nH]c5ccccc45)CC3)CC[C@]3(C)[C@H](CC[C@@H]4[C@@]5(C)CC[C@H](OC(=O)CC(C)(C)C(=O)O)C(C)(C)[C@@H]5CC[C@]43C)[C@@H]12	0.069 µM	0.0692 µM	> 2 µM	
C=C(C)[C@@H]1CC[C@]2(C(=O)N3CCN(C(=O)/C(C)=C/c4ccc5c(c4)OCO5)CC3)CC[C@]3(C)[C@H](CC[C@@H]4[C@@]5(C)CC[C@H](OC(=O)CC(C)(C)C(=O)O)C(C)(C)[C@@H]5CC[C@]43C)[C@@H]12	0.057 µM	0.0575 µM	> 2 µM	
C=C(C)[C@@H]1CC[C@]2(C(=O)N3CCN(C(=O)CCc4ccc5c(c4)OCO5)CC3)CC[C@]3(C)[C@H](CC[C@@H]4[C@@]5(C)CC[C@H](OC(=O)CC(C)(C)C(=O)O)C(C)(C)[C@@H]5CC[C@]43C)[C@@H]12	0.022 µM	0.0219 µM	> 2 µM	
C=C(C)[C@@H]1CC[C@]2(C(=O)N3CCN(C(=O)/C=C/c4ccc5occc5c4)CC3)CC[C@]3(C)[C@H](CC[C@@H]4[C@@]5(C)CC[C@H](OC(=O)CC(C)(C)C(=O)O)C(C)(C)[C@@H]5CC[C@]43C)[C@@H]12	0.15 µM	0.151 µM	> 2 µM	
C=C(C)[C@@H]1CC[C@]2(C(=O)N3CCN(C(=O)/C=C/c4ccc(OCOC)cc4)CC3)CC[C@]3(C)[C@H](CC[C@@H]4[C@@]5(C)CC[C@H](OC(=O)CC(C)(C)C(=O)O)C(C)(C)[C@@H]5CC[C@]43C)[C@@H]12	0.2 µM	0.2 µM	> 2 µM	
C=C(C)[C@@H]1CC[C@]2(C(=O)N3CCN(c4cc(NCc5ccccc5)ncn4)CC3)CC[C@]3(C)[C@H](CC[C@@H]4[C@@]5(C)CC[C@H](OC(=O)CC(C)(C)C(=O)O)C(C)(C)[C@@H]5CC[C@]43C)[C@@H]12	0.037 µM		> 2 µM	
C=C(C)[C@@H]1CC[C@]2(C(=O)N3CCN(C(=O)/C=C/c4ccc5c(c4)OCO5)CC3)CC[C@]3(C)[C@H](CC[C@@H]4[C@@]5(C)CC[C@H](OC(=O)CC(C)(C)C(=O)O)C(C)(C)[C@@H]5CC[C@]43C)[C@@H]12			> 2 µM	2
C=C(C)[C@@H]1CC[C@]2(C(=O)N3CCN(C(=O)/C=C/c4cccc(OCc5cccc([N+](=O)[O-])c5)c4)CC3)CC[C@]3(C)[C@H](CC[C@@H]4[C@@]5(C)CC[C@H](OC(=O)CC(C)(C)C(=O)O)C(C)(C)[C@@H]5CC[C@]43C)[C@@H]12	0.58 µM	0.575 µM	> 2 µM	
C=C(C)[C@@H]1CC[C@]2(C(=O)N3CCN(CCCCC(=O)N4CCN(c5cc(NCc6ccccc6)ncn5)CC4)CC3)CC[C@]3(C)[C@H](CC[C@@H]4[C@@]5(C)CC[C@H](OC(=O)CC(C)(C)C(=O)O)C(C)(C)[C@@H]5CC[C@]43C)[C@@H]12	0.012 µM		> 2 µM	
C=C(C)[C@@H]1CC[C@]2(C(=O)N3CCN(C(=O)/C=C/c4ccc5c(c4)CCO5)CC3)CC[C@]3(C)[C@H](CC[C@@H]4[C@@]5(C)CC[C@H](OC(=O)CC(C)(C)C(=O)O)C(C)(C)[C@@H]5CC[C@]43C)[C@@H]12	0.067 µM	0.0676 µM	> 2 µM	
C=C(C)[C@@H]1CC[C@]2(C(=O)N3CCN(C(=O)/C=C/c4cc(OC)c(OC)c(OC)c4)CC3)CC[C@]3(C)[C@H](CC[C@@H]4[C@@]5(C)CC[C@H](OC(=O)CC(C)(C)C(=O)O)C(C)(C)[C@@H]5CC[C@]43C)[C@@H]12	0.041 µM	0.0407 µM	> 2 µM	
C=C(C)[C@@H]1CC[C@]2(C(=O)N3CCN(C(=O)CC(C)(C)C(=O)O)CC3)CC[C@]3(C)[C@H](CC[C@@H]4[C@@]5(C)CC[C@H](ON6CCN(C(=O)CC(C)(C)C(=O)O)CC6)C(C)(C)[C@@H]5CC[C@]43C)[C@@H]12	0.014 µM	0.0141 µM	> 2 µM	
C=C(C)[C@@H]1CC[C@]2(C(=O)N3CCN(C(=O)/C=C/c4cccs4)CC3)CC[C@]3(C)[C@H](CC[C@@H]4[C@@]5(C)CC[C@H](OC(=O)CC(C)(C)C(=O)O)C(C)(C)[C@@H]5CC[C@]43C)[C@@H]12	0.032 µM	0.0324 µM	> 2 µM	
C=C(C)[C@@H]1CC[C@]2(C(=O)N3CCN(C(=O)/C=C/c4ccc(OC)c(Cl)c4)CC3)CC[C@]3(C)[C@H](CC[C@@H]4[C@@]5(C)CC[C@H](OC(=O)CC(C)(C)C(=O)O)C(C)(C)[C@@H]5CC[C@]43C)[C@@H]12	0.13 µM	0.129 µM	> 2 µM	
C=C(C)[C@@H]1CC[C@]2(C(=O)NCCCNC(=O)/C=C/c3ccc4c(c3)OCO4)CC[C@]3(C)[C@H](CC[C@@H]4[C@@]5(C)CC[C@H](OC(=O)CC(C)(C)C(=O)O)C(C)(C)[C@@H]5CC[C@]43C)[C@@H]12	0.017 µM	0.017 µM	> 2 µM	
